The values below come from paper PMC2810401 (Biochemistry, 2010).

≈ marks a conversion by molar mass, not a printed value. Where “and” joins values, the source holds several entries; their conditions need not be identical. Equal entries are not always repeated.

The first test addresses T1, ADC β-lactamase (Acinetobacter baumannii, UniProt Q6DRA1). Kind of test: Ki in direct competition assays with ADC. In kind it is biochemical.
Conditions: not given
The Ki is a dissociation constant, usually derived from enzyme kinetics or from competition with a known ligand. Compound `C[C@@H](O)[C@H]1C(=O)N2C(C(=O)O)=C(S[C@@H]3CN[C@H](CNS(N)(=O)=O)C3)[C@H](C)[C@H]12` [Doripenem] showed a Ki of 12.2 ± 0.4 µM.

`C[C@@H](O)[C@H]1C(=O)N2C(C(=O)O)=C(S[C@@H]3CN[C@H](C(=O)Nc4cccc(C(=O)O)c4)C3)[C@H](C)[C@H]12` [Ertapenem] showed a Ki of 5.8 ± 0.2 µM.

The compound `C[C@@H](O)[C@H]1C(=O)N2C(C(=O)O)=C(SCCN=CN)C[C@H]12` [Imipenem] yielded an inhibition constant (Ki) of 1.3 ± 0.1 µM.

As for `C[C@@H](O)[C@H]1C(=O)N2C(C(=O)O)=C(S[C@@H]3CN[C@H](C(=O)N(C)C)C3)[C@H](C)[C@H]12` [Meropenem], the Ki worked out at 19 ± 2 µM.

The next test has as its target T1, ADC β-lactamase. In words: ESI-MS of intact ADC incubated with inhibitors. Particulars: 14 μM ADC, 15 min, inhibitor: enzyme 20:1; error ± 3 amu. A digest of the protocol: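 ADC-7 was expressed in E. coli BL21(DE3) from pET24a(+) with 0.2 mM IPTG at 37 °C for 4 hr. It was purified by preparative isoelectric focusing and gel-filtration FPLC. Incubations were run with and without test compound, then quenched with 0.1% TFA, desalted on C18 and kept on ice. Samples were diluted to 10 μM in 50% acetonitrile/0.1% TFA, nanospray-infused at 0.5 μl/min for 2 min on a Q-TOF, and spectra were deconvoluted.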
Turning to `C[C@@H](O)[C@H]1C(=O)N2C(C(=O)O)=C(S[C@@H]3CN[C@H](CNS(N)(=O)=O)C3)[C@H](C)[C@H]12` [Doripenem], the “Species observed in deconvoluted spectra” value is 41,058 amu and 41,015 amu; the “Δ difference from β-lactamase molecular weight” value (“Δ difference” for short) is 420 amu and 377 amu.

As to `C[C@@H](O)[C@H]1C(=O)N2C(C(=O)O)=C(S[C@@H]3CN[C@H](C(=O)Nc4cccc(C(=O)O)c4)C3)[C@H](C)[C@H]12` [Ertapenem], the “Species observed in deconvoluted spectra” value was 41,069 amu and 41,112 amu; the “Δ difference” value is 431 amu and 474 amu.

Take `C[C@@H](O)[C@H]1C(=O)N2C(C(=O)O)=C(SCCN=CN)C[C@H]12` [Imipenem]: the “Species observed in deconvoluted spectra” value was 40,936 amu and 40,893 amu; the “Δ difference” value is 298 amu and 255 amu.

Consider `C[C@@H](O)[C@H]1C(=O)N2C(C(=O)O)=C(S[C@@H]3CN[C@H](C(=O)N(C)C)C3)[C@H](C)[C@H]12` [Meropenem], for which the “Species observed in deconvoluted spectra” value is 41,021 amu and 40,979 amu; the “Δ difference” value was 383 amu and 341 amu.

In another test the target is T1, ADC β-lactamase.
Experiment: not given
As to conditions: obtained previously by same methodology; cited from earlier work.
`O=C(O)[C@H]1/C(=C/CO)O[C@@H]2CC(=O)N21` [Clavulanate]: the Ki was 4280 µM.

For `CC1(C)[C@H](C(=O)O)N2C(=O)C[C@H]2S1(=O)=O` [Sulbactam], the Ki is 109 ± 3 µM.

As to `C[C@]1(Cn2ccnn2)[C@H](C(=O)O)N2C(=O)C[C@H]2S1(=O)=O` [Tazobactam], the Ki is 91 ± 21 µM.

The test system of the next test is E. coli DH10B blaADC.
Experiment: not given
As to conditions: E. coli DH10B harboring blaADC; previous data; cited from earlier work.
By MIC is commonly meant the lowest concentration that inhibits growth of the organism. Consider `C[C@@H](O)[C@H]1C(=O)N2C(C(=O)O)=C(S[C@@H]3CN[C@H](C(=O)Nc4cccc(C(=O)O)c4)C3)[C@H](C)[C@H]12` [Ertapenem], for which the MIC is 0.06 µg/mL (≈ 0.126 µM).

On to `C[C@@H](O)[C@H]1C(=O)N2C(C(=O)O)=C(S[C@@H]3CN[C@H](C(=O)N(C)C)C3)[C@H](C)[C@H]12` [Meropenem], for which the minimum inhibitory concentration (MIC) was 0.06 µg/mL (≈ 0.156 µM).
